Experimental data reported in PMC9463373 (Heliyon, 2022).
Entries after “also recorded” stand apart in the source; their conditions may differ. Each block holds one compound with its values, some of them ahead of it.

Legend:
[1] = test system: Escherichia coli AG100; assay: Real-time ethidium bromide accumulation assay; format: cell-based; conditions: E. coli AG100, ethidium bromide accumulation, minute 60, positive control 50 μM
Method in brief: (§1)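 Bacteria were grown to OD600 0.6 (E. coli AG100 in LB; S. aureus in TSB), PBS-washed and resuspended in PBS. Test compound at ½ MIC (100 μM if MIC >100) in PBS with 2 μg/mL EB, mixed 1:1 with the suspension. Fluorescence (ex 525/em 615 nm) read each minute for 1 h. Positive controls: CCCP 50 μM (E. coli), reserpine 25 μM (S. aureus). RFI taken from the accumulation curves.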

[2] = test system: multidrug resistant COLO 320 colonic adenocarcinoma cells overexpressing the ABCB1 transporter; assay: Checkerboard combination assay with doxorubicin; format: cell-based, human; conditions: for Type of interaction / Combination index (CI): with doxorubicin; for Combination index (CI): CI at ED50; for effects with doxorubicin (in words): at certain / particular concentrations
Method in brief: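 Test compounds diluted against doxorubicin in a checkerboard on ABCB1-overexpressing COLO 320 cells (RPMI 1640, 10% heat-inactivated FBS), 6 × 10³ cells/well. Incubated 72 h at 37 °C in 5% CO2. MTT added for 4 h, then SDS in 0.01 M HCl overnight. OD read at 540/630 nm. CI at ED₅₀ by Chou-Talalay median-effect: CI <1 synergism, =1 additive, >1 antagonism.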

[3] = target: P-glycoprotein (Homo sapiens, UniProt P08183); assay: Rhodamine 123 retention by flow cytometry; format: cell-based
Method in brief: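 COLO 205 (parental) and multidrug-resistant COLO 320 cells at 2×10^6/mL in serum-free RPMI 1640. Test compound preincubated 10 min at room temperature, then rhodamine 123 (5.2 µM final) added for 20 min at 37 °C. Cells washed twice and resuspended in PBS. FL-1 mean fluorescence read by flow cytometry against an untreated baseline. Tariquidar positive control at 0.2 µM final. FAR = (MDR treated/MDR control)/(parental treated/parental control).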

[4] = test system: Staphylococcus aureus ATCC; assay: Real-time ethidium bromide accumulation assay; format: cell-based
Method in brief: as §1

[5] = ratio 17.42:1, starting concentration 150 μM
[6] = ratio 34.84:1, starting concentration 150 μM
[7] = ratio 69.68:1, starting concentration 150 μM
[8] = ratio 139.36:1, starting concentration 150 μM
[9] = ratio 278.72:1, starting concentration 150 μM
[10] = ratio 557.44:1, starting concentration 150 μM
[11] = concentration 2 μM, rhodamine 123
[12] = concentration 2 μM, rhodamine 123, COLO 320 vs COLO 205
[13] = concentration 20 μM, rhodamine 123
[14] = concentration 20 μM, rhodamine 123, COLO 320 vs COLO 205
[15] = minute 60, ½ MIC concentration (or 100 μM)
[16] = ratio 23.2:1, starting concentration 200 μM
[17] = ratio 46.4:1, starting concentration 200 μM
[18] = ratio 92.8:1, starting concentration 200 μM
[19] = ratio 185.6:1, starting concentration 200 μM
[20] = ratio 371.2:1, starting concentration 200 μM
[21] = ratio 742.5:1, starting concentration 200 μM
[22] = ratio 18.4:1, starting concentration 80 μM
[23] = ratio 36.8:1, starting concentration 80 μM
[24] = ratio 73.6:1, starting concentration 80 μM
[25] = ratio 147.2:1, starting concentration 80 μM
[26] = ratio 294.4:1, starting concentration 80 μM
[27] = concentration 0.2 μM, positive control, rhodamine 123

Chain of P-glycoprotein (P08183 whole entry): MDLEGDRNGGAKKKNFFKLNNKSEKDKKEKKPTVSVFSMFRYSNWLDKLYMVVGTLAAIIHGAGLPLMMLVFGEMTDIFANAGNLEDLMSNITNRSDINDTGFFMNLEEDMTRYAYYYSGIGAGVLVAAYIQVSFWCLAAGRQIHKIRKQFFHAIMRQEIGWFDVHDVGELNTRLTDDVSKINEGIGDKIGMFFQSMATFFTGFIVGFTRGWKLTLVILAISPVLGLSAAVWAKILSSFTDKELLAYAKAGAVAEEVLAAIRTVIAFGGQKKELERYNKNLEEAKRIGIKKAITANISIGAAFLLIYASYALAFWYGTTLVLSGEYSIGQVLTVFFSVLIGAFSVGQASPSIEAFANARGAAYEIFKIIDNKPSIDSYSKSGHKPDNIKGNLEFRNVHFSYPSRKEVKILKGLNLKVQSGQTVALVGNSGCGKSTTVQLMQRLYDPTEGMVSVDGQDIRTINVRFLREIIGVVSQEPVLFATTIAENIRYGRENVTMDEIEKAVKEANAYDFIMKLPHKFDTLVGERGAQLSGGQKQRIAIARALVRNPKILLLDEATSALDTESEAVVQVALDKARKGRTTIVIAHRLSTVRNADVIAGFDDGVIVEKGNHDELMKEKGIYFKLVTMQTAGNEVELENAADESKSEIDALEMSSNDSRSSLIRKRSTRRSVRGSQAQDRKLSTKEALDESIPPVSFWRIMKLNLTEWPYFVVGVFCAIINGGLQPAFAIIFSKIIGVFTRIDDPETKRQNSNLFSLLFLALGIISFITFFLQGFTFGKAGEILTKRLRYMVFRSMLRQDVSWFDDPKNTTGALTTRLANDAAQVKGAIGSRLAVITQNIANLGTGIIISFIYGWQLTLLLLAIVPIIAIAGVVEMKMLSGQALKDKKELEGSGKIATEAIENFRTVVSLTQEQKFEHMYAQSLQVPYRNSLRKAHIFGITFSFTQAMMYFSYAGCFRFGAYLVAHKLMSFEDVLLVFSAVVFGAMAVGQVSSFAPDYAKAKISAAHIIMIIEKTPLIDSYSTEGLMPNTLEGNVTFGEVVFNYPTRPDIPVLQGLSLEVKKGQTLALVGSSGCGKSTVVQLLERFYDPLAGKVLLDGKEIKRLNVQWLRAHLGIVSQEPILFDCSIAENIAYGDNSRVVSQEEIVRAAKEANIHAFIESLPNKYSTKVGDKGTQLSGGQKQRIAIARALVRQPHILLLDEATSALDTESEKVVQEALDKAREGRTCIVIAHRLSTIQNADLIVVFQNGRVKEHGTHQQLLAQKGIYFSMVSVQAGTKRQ

SMILES: N#CC(C#N)=NNc1cccc(Cl)c1 [CCCP]
- relative fluorescence index (RFI) [1]: 1.34

SMILES: CC(C)=CCOc1c2occc2cc2ccc(=O)oc12 [Compound 1, imperatorin]
- Type of interaction [2, 5]: moderate antagonism
- Combination index (CI) [2, 5]: 1.29
- Type of interaction [2, 6]: additive effect
- Combination index (CI) [2, 6]: 1.06
- Type of interaction [2, 7]: moderate synergism
- Combination index (CI) [2, 7]: 0.75
- Type of interaction [2, 8]: moderate antagonism
- Combination index (CI) [2, 8]: 1.24
- Type of interaction [2, 9]: additive effect
- Combination index (CI) [2, 9]: 0.99
- Type of interaction [2, 10]: additive effect
- Combination index (CI) [2, 10]: 0.99
- FL-1 (mean fluorescence intensity of the cells) [3, 11]: 11.30
- FAR (fluorescence activity ratio) [3, 12]: 1.47
- FL-1 (mean fluorescence intensity of the cells) [3, 13]: 9.82
- FAR (fluorescence activity ratio) [3, 14]: 1.27

SMILES: COc1c2ccoc2c(OCC=C(C)C)c2oc(=O)ccc12 [Compound 2, phellopterin]
- effects with doxorubicin (in words) [2]: antagonistic effects
- Type of interaction [2, 5]: Antagonism
- Combination index (CI) [2, 5]: 2.31
- Type of interaction [2, 6]: moderate antagonism
- Combination index (CI) [2, 6]: 1.40
- Type of interaction [2, 7]: moderate antagonism
- Combination index (CI) [2, 7]: 1.33
- Type of interaction [2, 8]: antagonism
- Combination index (CI) [2, 8]: 1.54
- Type of interaction [2, 9]: additive effect
- Combination index (CI) [2, 9]: 1.05
- Type of interaction [2, 10]: additive effect
- Combination index (CI) [2, 10]: 1.03
- FL-1 (mean fluorescence intensity of the cells) [3, 11]: 11.10
- FAR (fluorescence activity ratio) [3, 12]: 1.44
- FL-1 (mean fluorescence intensity of the cells) [3, 13]: 20.30
- FAR (fluorescence activity ratio) [3, 14]: 2.63
- relative fluorescence index (RFI) [4, 15]: 5.49

SMILES: CC1(C)O[C@H]2CC(=O)OC[C@]23[C@H]2CC[C@@]4(C)[C@H](c5ccoc5)OC(=O)[C@H]5O[C@]54[C@]2(C)C(=O)C[C@@H]13 [Compound 9, limonin]
- FL-1 (mean fluorescence intensity of the cells) [3, 11]: 2.92
- FAR (fluorescence activity ratio) [3, 12]: 0.38
- FL-1 (mean fluorescence intensity of the cells) [3, 13]: 10.00
- FAR (fluorescence activity ratio) [3, 14]: 1.30

SMILES: COC(=O)[C@H]1[C@H]2C[C@@H]3c4[nH]c5cc(OC)ccc5c4CCN3C[C@H]2C[C@@H](OC(=O)c2cc(OC)c(OC)c(OC)c2)[C@@H]1OC [reserpine, reference compound]
- relative fluorescence index (RFI) ([4]; minute 60, positive control 25 μM): 2.77

Second part, led by results:

- FL-1 (mean fluorescence intensity of the cells) [3, 11]: 8.01
- FAR (fluorescence activity ratio) [3, 12]: 1.04
- FL-1 (mean fluorescence intensity of the cells) [3, 13]: 15.60
- FAR (fluorescence activity ratio) [3, 14]: 2.02
SMILES: COc1cc2ccc(=O)oc2cc1OC [Compound 3, 6,7-dimethoxycoumarin]
- effects with doxorubicin (in words) [2]: synergistic effects; also recorded: antagonistic effects
- Type of interaction [2, 16]: antagonism
- Combination index (CI) [2, 16]: 2.06
- Type of interaction [2, 17]: moderate antagonism
- Combination index (CI) [2, 17]: 1.22
- Type of interaction [2, 18]: moderate synergism
- Combination index (CI) [2, 18]: 0.81
- Type of interaction [2, 19]: moderate synergism
- Combination index (CI) [2, 19]: 0.75
- Type of interaction [2, 20]: synergism
- Combination index (CI) [2, 20]: 0.62
- Type of interaction [2, 21]: synergism
- Combination index (CI) [2, 21]: 0.60
- relative fluorescence index (RFI) [4, 15]: 1.04

- FL-1 (mean fluorescence intensity of the cells) [3, 11]: 13.60
- FAR (fluorescence activity ratio) [3, 12]: 1.76
- FL-1 (mean fluorescence intensity of the cells) [3, 13]: 30.80
- FAR (fluorescence activity ratio) [3, 14]: 4.00
SMILES: CC(C)=CCC/C(C)=C/COc1ccc2ccc(=O)oc2c1 [Compound 5, auraptene]
- effects with doxorubicin (in words) [2]: antagonistic effects
- Combination index (CI) ([2]; ratio 9.2:1, starting concentration 80 μM): 3.16
- Type of interaction [2, 22]: strong antagonism
- Combination index (CI) [2, 22]: 8.37
- Type of interaction [2, 23]: slight antagonism
- Combination index (CI) [2, 23]: 1.13
- Type of interaction [2, 24]: antagonism
- Combination index (CI) [2, 24]: 1.72
- Type of interaction [2, 25]: antagonism
- Combination index (CI) [2, 25]: 2.06
- Type of interaction [2, 26]: strong antagonism
- Combination index (CI) [2, 26]: 5.30

- FAR (fluorescence activity ratio) [3, 27]: 11.44
- FL-1 (mean fluorescence intensity of the cells) [3, 27]: 88.20
SMILES: COc1cc2c(cc1OC)CN(CCc1ccc(NC(=O)c3cc(OC)c(OC)cc3NC(=O)c3cnc4ccccc4c3)cc1)CC2 [Tariquidar, reference compound]
